Shown are actives, neighbours in structure and some others; about 3.5% of the full set was active somewhere.
Cneo AK release – causes C. neoformans cell lysis. adenylate kinase release luminescence, 4 h; normalised: neutral wells 0, clomiphene wells 100. lysis activity, % at 15 µM. actives 0.2% (n = 360,000). AID 651654;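 active = mean lysis activity across replicates of at least 80%, whatever share of replicates individually reach that level; inactive = mean lysis activity below 80%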
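Assay system: Cryptococcus neoformans yeast cells / Dosing: single-point compound dose / Timing: 4 h at 37 °C static, read 1 h later / Measured by: luminescence of released adenylate kinase using an AK detection reagent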
FGF22 binding – shifts melting point of recombinant human FGF22; Q9HCT0; recombinant FGF22 thermal shift, SYPRO orange fluorescence; percent of sucrose octasulfate shift, DMSO zero; activity (Tm shift, normalised), % at 9.99 µM; actives 1.5% (n = 340,000); AID 651658;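 active = mean Tm shift, scaled 0 neutral to 100 positive control, at about 1.3% or above, every replicate too, limit read from the data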
rRNA inh HTS – selective bacterial rRNA inhibition in E. coli. GFP signal change (wild-type ribosome), % (test concentration not listed). E. coli WT GFP vs humanized-ribosome RFP mutants, fluorescence, 24 h; active compounds read low; DMSO median 0, no signal -100. actives 1.6% (n = 350,000). AID 720706;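 active = significant combined selectivity score with lowered wild-type GFP, culture density cut under 30%, mutant RFP and density less affected; inactive = any of these conditions unmet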
HIV Env fusion – blocks HIV Env-driven cell-cell fusion; HeLa-JRFL Env/CEM21 cell fusion, luciferase; inhibition, % at 12.3 µM; actives 1.1% (n = 360,000); AID 651610;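 active = mean replicate inhibition score of at least 50 and every replicate individually at or above 50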
ERAP1 inh – blocks human ERAP1 aminopeptidase activity. Q9NZ08. AID 652197. inhibition, % at 10.7 µM. recombinant ERAP1, Leu-AMC fluorescence, 60 min. actives 0.15% (n = 340,000);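 active = mean replicate inhibition of at least 30%, or all replicates individually reaching that 30% level; inactive = mean below 30% and not every replicate reaching it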
Target sequence (Q9NZ08 whole entry, looked up): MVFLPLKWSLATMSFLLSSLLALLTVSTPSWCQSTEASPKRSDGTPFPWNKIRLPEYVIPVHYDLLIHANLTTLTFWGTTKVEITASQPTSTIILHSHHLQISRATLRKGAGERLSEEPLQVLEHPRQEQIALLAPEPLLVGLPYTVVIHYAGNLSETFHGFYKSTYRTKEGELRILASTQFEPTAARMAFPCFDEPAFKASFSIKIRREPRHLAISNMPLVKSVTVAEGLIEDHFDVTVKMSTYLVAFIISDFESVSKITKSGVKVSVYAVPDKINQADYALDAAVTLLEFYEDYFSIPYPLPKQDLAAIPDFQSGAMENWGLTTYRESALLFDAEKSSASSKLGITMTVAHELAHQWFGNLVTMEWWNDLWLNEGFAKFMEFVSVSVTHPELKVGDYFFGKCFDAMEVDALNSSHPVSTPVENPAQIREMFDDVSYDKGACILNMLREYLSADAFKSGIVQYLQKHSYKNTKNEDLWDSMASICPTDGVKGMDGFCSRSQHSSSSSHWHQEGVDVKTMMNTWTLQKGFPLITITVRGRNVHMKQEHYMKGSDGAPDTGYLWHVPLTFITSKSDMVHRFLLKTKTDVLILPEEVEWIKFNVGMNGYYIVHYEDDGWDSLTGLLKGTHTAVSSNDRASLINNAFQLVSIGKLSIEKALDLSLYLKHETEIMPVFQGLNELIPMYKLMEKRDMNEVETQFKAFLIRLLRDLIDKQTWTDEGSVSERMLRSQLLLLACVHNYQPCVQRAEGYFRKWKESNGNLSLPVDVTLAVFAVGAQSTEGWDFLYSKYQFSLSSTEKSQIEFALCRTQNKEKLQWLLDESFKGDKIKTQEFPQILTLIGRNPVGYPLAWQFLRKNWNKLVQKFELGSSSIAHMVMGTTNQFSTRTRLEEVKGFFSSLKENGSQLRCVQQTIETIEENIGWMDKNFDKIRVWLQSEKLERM
PGC1a acetyl inh – PGC1a acetylation modulation, inhibitor mode; U2OS PGC1a acetylation, AlphaScreen anti-acetyl-lysine; with virally co-expressed GCN5 acetyltransferase; inhibition, % at 15.6 µM; actives 0.17% (n = 350,000);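 active = every replicate shows inhibition of at least 40%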
Numbers stand for hits; i = inactive; nt = not tested or not shown; [ ] = remark or other dose.

SMILES	Cneo AK release	FGF22 binding	rRNA inh HTS	HIV Env fusion	ERAP1 inh	PGC1a acetyl inh
CCOC(=O)c1c(-c2ccc(OC)c(OC)c2)csc1NC(=O)C1CCCO1 (stereo not given)	nt	i	-37	i	i	i
Cc1ccc2nc(COc3ccc(Cl)cc3)cc(=O)n2c1	nt	43	i	i	i	nt
CO[C@@H]1CN(C)C(=O)c2cc(NC(=O)Nc3ccccc3F)ccc2OC[C@@H](C)N(C(=O)Nc2ccccc2F)C[C@H]1C	i	i	i	i	i	i
C[C@@]12C(=O)Nc3ccc(F)cc3C(=O)N1[C@H]1c3cc(Br)ccc3OC[C@@H]1[C@@H]2c1ccccc1	i	i	i	56.9	i	i
C[C@H]1CN([C@@H](C)CO)C(=O)c2ccccc2-c2ccccc2CO[C@H]1CN(C)Cc1ccncc1	i	i	i	i	i	i
Cc1c(Cl)cnn1CC(=O)NC1C(=O)N2C(C(=O)O)=C(CSc3nnnn3C)CSC12 (stereo not given)	nt	43	i	i	i	i
CCCCC[C@@H](C)N1C[C@H](COCc2ccccc2)Oc2cc(N3CCC[C@H]3C(N)=O)ccc2S1(=O)=O	nt	i	i	75.8	nt	nt
C[N+]1(CC(=O)OCCCc2ccccc2)CCCCC1	i	i	i	i	i	i
CC(C(=O)N1CCN(c2ccccc2)CC1)N1C(=O)C2CC=CCC2C1=O (stereo not given)	i	nt	nt	i	nt	i
COc1ccc(-n2c(C)nc3c(cnn3-c3ccc(Cl)cc3)c2=O)cc1	i	nt	nt	i	nt	i
Cc1noc(C)c1NC(=O)Nc1cccc2c1O[C@H](CN(C)C(=O)NC(C)C)[C@@H](C)CN([C@H](C)CO)C2=O	i	i	i	i	i	i
C/C(=N\Nc1cc(C)nc(NCc2ccccc2)n1)c1cccc([N+](=O)[O-])c1	nt	i	i	i	i	nt
Cc1cc(NC(=O)CSc2nnc(-c3ccncc3)n2Cc2ccccc2)n(-c2ccccc2)n1	nt	i	i	i	i	i
Cc1ccc2nc(-c3ccc(NC(=O)Cc4cccs4)cc3)[nH]c2c1	i	1.8	i	nt	i	i
CO[C@@]12[C@@H]3N[C@@H]3CN1C1=C(C(=O)C(N)=C(C)C1=O)[C@@H]2COC(N)=O	nt	nt	i	63	i	i
Cc1ccccc1CC1(CO)CCCN(Cc2ccccc2Cl)C1 (stereo not given)	i	i	-28	i	i	i
COc1ccc(S(=O)(=O)Nc2cccc(S(=O)(=O)N3CCCCCC3)c2)cc1	i	nt	nt	nt	nt	i
CO/N=C(\Cn1ncc(NC2CCCCC2)c(Br)c1=O)c1ccc(Cl)cc1	i	nt	nt	nt	nt	i
Cc1cc(/C=C(/C#N)c2cccc(F)c2)c(C)n1-c1cccnc1	i	i	-35	nt	i	i
Cc1ccc(N/C=C/C(=O)c2cccs2)cc1C	i	i	-20.1	i	i	i
CC(=O)Nc1cccc(OCCCOc2ccc([N+](=O)[O-])cc2)c1	nt	i	i	i	i	nt
Cn1c(SCC(=O)N/N=C/c2ccco2)nc2ccccc21	i	43	i	i	i	i
CCNc1ncnc2c1cnn2C1CCCO1 (stereo not given)	i	i	i	74.3	i	i
CO[C@@H]1CN(C)C(=O)c2ccc(NC(C)=O)cc2OC[C@@H](C)N(Cc2cncnc2)C[C@@H]1C	nt	nt	i	57.2[16.7 µM]	nt	i
COC(=O)C1=C(C(=O)OC)[C@]2([C@@H]3CC=CCN[C@@H](Cc4ccccc4)C(=O)N3Cc3ccccc3)C=C[C@H]1O2	i	i	i	73.3	i	nt
SMILES	Cneo AK release	FGF22 binding	rRNA inh HTS	HIV Env fusion	ERAP1 inh	PGC1a acetyl inh
Cc1ccccc1N/N=C/c1ccc(C#N)cc1	nt	i	i	i	i	nt
CC(=O)Oc1ccc2oc(=O)c3c(c2c1)CCCN3C(=O)CN1CCOCC1	nt	43	i	i	i	nt
O=C(NCC(c1cccs1)N1CCOCC1)C1CCN(S(=O)(=O)c2cc(Cl)ccc2Cl)CC1 (stereo not given)	i	i	i	nt	i	i
Cc1ccc(NC(=O)Cn2cnc(C(=O)Nc3ccc(C)c(C)c3)n2)cc1C	i	i	i	i	nt	i
COc1ccc(S(=O)(=O)Nc2c(C)nc3nc[nH]n3c2=O)cc1	i	43	i	i	i	i
Cc1[nH]c2ccccc2c1C(c1ccncc1)N1CCN(c2ccc(F)cc2)CC1 (stereo not given)	nt	nt	nt	i	nt	i
OCCN(Cc1ccccc1)CC1CC2C=CC1C2 (stereo not given)	i	nt	nt	i	nt	i
COc1ccc(-c2cc(C(F)(F)F)nc(S(=O)(=O)CCCC(=O)Nc3cc(C)on3)n2)cc1OC	nt	i	i	i	37	nt
Cc1ccc(NC(=S)NCCc2ccccc2)c(C)c1	nt	nt	nt	i	nt	nt
CC1CCN(C(=O)COC(=O)CCC(=O)c2ccc(F)cc2)CC1	i	43.0	i	nt	i	i
